The record followed here is ChEMBL document CHEMBL1144353 (J Med Chem, 2005).

Test [1] in a line: Inhibition of [3H]leucine uptake into CHO cells. The format is functional, cell-based, Cricetulus griseus. In outline: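 CHO-K1 monolayers (90-100% confluent) were washed twice for 20 min at 37 °C in Na+-free choline buffer. Cells were then exposed for 2 min at room temperature to 2 µCi/mL L-[3H]leucine with test compound, 10 mM to 300 nM in half-log steps, in duplicate. Controls were no drug and 10 mM L-leucine. Uptake was stopped with cold buffer washes and counted by scintillation. IC50 from nonlinear least-squares regression.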

Test [2] is described as follows: Equilibrium dissociation constant for Voltage-gated calcium channel alpha2-delta subunit as inhibition of [3H]gabapentin binding to pig brain membranes. The arrangement: species or system Sus scrofa, Membrane. In outline:
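Pig cortical membranes (10-20 µg protein/well) with wheat germ agglutinin SPA beads and 30 nM [3H]gabapentin in 10 mM HEPES/10 mM MgSO4, pH 7.4, incubated overnight (15-24 h) at room temperature, then scintillation counted. Mean ± SEM, N = 4.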

Test [3] deals with Rattus norvegicus. Nature of the test: Brain levels 2 hours after peroral dosing of 30 mg/kg in rats was determined. The format is functional. The settings on record: route oral. In outline: (§1)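 Sprague-Dawley rats were dosed orally at 30 mg/kg and sampled at 2 h. Brain and plasma levels were measured in ng/mL, and B/P is the brain-to-plasma ratio.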
Test [4] has as its system Rattus norvegicus. Nature of the test: Ratio of brain level and plasma level 2 hours after peroral dosing of 30 mg/kg in rats was determined. The format is functional, organism-based. Further details: dose 30 mg/kg. In outline:
as §1

Test [5] concerns System L amino acid transporter (Cricetulus griseus). Nature of the test: Inhibition of [3H]leucine uptake by L-amino acid transporter system in Chinese hamster ovary cells.
Test [6] relates to Rattus norvegicus. Nature of the test: Plasma levels 2 hours after peroral dosing of 30 mg/kg in rats was determined. The format is functional, organism-based. The arrangement: dose 30 mg/kg. In outline:
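Sprague-Dawley rats were given a single 30 mg/kg oral dose. Plasma was sampled 2 h after dosing, with brain levels taken at the same time point, and drug concentration is reported in ng/mL.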

pIC50, pKi: −log10 of the molar value.

The compound `CC(C)CC1CC1(CN)C(=O)O` (stereo in doubt) gave a pIC50 in test [1] (cho) below 2.08. Moreover, the pKi in test [2] was 7.43.
On to `NCC1(C(=O)O)CC12CCCC2` (stereo unspecified), for which the pIC50 in test [1] (Cricetulus griseus, CHO, 2 min) is below 2.08. In addition, the pKi in test [2] was 7.64.
With `NCC1(C(=O)O)CC12CCCCC2` (stereo unspecified), the pIC50 in test [1] (Cricetulus griseus, CHO, 2 min) is below 2.60; in test [5] it was below 2.60. The pKi in test [2] is 7.89. The compound also had a Brain level in the test on Rattus norvegicus [3] of 385 ng/mL. In the test with Rattus norvegicus [4], the B/P came out at 0.054. In the test on Rattus norvegicus [6], this compound gave a Plasma level of 7070 ng/mL.
Compound `CCC(CC)C1CC1(CN)C(=O)O` (stereo in doubt; 12) had a pIC50 in test [1] (cho) below 2.08. For the same compound, the pKi in test [2] was 6.25.
`NCC1(C(=O)O)CC12CCC2` (stereo unspecified): in test [1] (Cricetulus griseus, CHO, 2 min), the pIC50 is below 2.60. In addition, the pKi in test [2] was 6.70.
As for `CC(C)C1CC1(CN)C(=O)O` (stereo unspecified), in test [1] (Cricetulus griseus, CHO, 2 min), the pIC50 is below 2.08. The pKi in test [2] is 6.47.
In test [1] (Cricetulus griseus, CHO, 2 min), `NCC1(C(=O)O)CC1` gave a pIC50 below 2.08. For the same compound, the pKi in test [2] was below 5.00.
As for `CC(C)C[C@H](CN)CC(=O)O` [PREGABALIN], in test [5], the negative logarithm of the IC50 (pIC50) is 3.80. This compound also displayed a Plasma level in the test on Rattus norvegicus [6] of 19400 ng/mL.
With `CCC(CC)C1CC1(CN)C(=O)O` (stereo in doubt), in test [1] (cho), the pIC50 was below 2.60. In test [2], the pKi is 6.20.
For `CC(C)CC1CC1(CN)C(=O)O` (stereo in doubt; 36), the pIC50 in test [1] (cho) is below 2.60. In addition, the pKi in test [2] is 6.48.
`CCCC1(CCC)CC1(CN)C(=O)O` (stereo unspecified): in test [1] (Cricetulus griseus, CHO, 2 min), the pIC50 is below 2.60. Moreover, the pKi in test [2] was 6.70.
